Experimental findings from publication PMC8662605 (Molecular Biology and Evolution, 2021) are described below.

Assay [1] has as its system white-faced saki Tas2R16 (wild-type, 172N). It is filed as cell-based, white-faced saki (Pithecia pithecia).
The test system of assay [2] is 172K mutant of the white-faced saki Tas2R16. Description: functional heterologous cell expression assay, calcium mobilization, mutagenesis. It is filed as cell-based, white-faced saki (Pithecia pithecia). To be noted: for EC50: 172K mutant of white-faced saki Tas2R16. Put shortly: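 Saki Tas2R16 (wild-type, or the reverse 172K mutant made by site-directed mutagenesis) was expressed from HSV-tagged pcDNA5/FRT vectors, transiently transfected into HEK293 cells stably expressing chimeric Gα16-gust44. Calcium mobilisation on bitter stimulation was recorded on a fluorescence plate reader. EC50 came from nonlinear sigmoidal dose–response fits with variable slope. Cell-surface receptor expression was measured by imaging cytometry.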
Background: A change in cytosolic calcium serves as a functional read-out for many receptors and channels.

The target in assay [3] is T1, human Tas2R16 (Homo sapiens, UniProt Q9NYV7).
T1 sequence (Q9NYV7 1-291): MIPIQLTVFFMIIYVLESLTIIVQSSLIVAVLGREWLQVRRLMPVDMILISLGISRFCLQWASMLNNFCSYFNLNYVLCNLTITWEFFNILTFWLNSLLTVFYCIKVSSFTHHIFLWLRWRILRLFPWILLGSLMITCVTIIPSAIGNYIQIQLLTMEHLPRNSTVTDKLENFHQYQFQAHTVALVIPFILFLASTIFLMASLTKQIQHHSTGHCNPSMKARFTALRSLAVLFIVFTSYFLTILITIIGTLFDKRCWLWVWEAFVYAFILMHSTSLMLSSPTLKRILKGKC
The format is cell-based.

[4] abbreviates: 172K saki mutant versus wild-type (172N).

Molecules are shown by their SMILES.

As usually defined, the EC50 is the midpoint of the concentration-response curve. Regarding `O=Cc1ccccc1O[C@@H]1O[C@H](CO)[C@@H](O)[C@H](O)[C@H]1O` [helicin], it took 500 ± 40 µM to reach a half-maximal effect in assay [1] (EC50). In assay [2], the EC50 is 890 ± 110 µM. In assay [2] (setting [4]), the “fold increased EC50 value compared with the wild-type” value is on record as around 2 fold and the “sensitivity compared with the wild-type” value is given as “about 50%”.
Turning to `OCc1ccccc1O[C@@H]1O[C@H](CO)[C@@H](O)[C@H](O)[C@H]1O` [salicin], the EC50 in assay [3] stood at 490 ± 80 µM; in assay [1], 510 ± 30 µM; in assay [2] it was 1120 ± 190 µM. Moreover, the “sensitivity compared with the wild-type” value in assay [2] (setting [4]) is recorded as “about 50%”.
